Source: ChEMBL document CHEMBL1155362, “Synthesis, characterization and derivatization of some novel types of mono- and bis-imidazolidineiminothiones and imidazolidineiminodithiones with antitumor, antiviral, antibacterial and antifungal activities--part I” (Eur J Med Chem, 2009)
In brackets after ≈: the same amount, converted by molar mass. Activity calls are given as the source filed them. The rule behind the calls is not given here.

What was measured:
Aspergillus niger [1] = assay: Antifungal activity against Aspergillus niger Ferm-BAM C-21 at 1 mg/ml by agar disk diffusion assay; assay type: functional; conditions: read-out: DIZ
Outline: (§1)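 Fungi maintained on Czapek's Dox agar; agar well diffusion with 1 cm wells and […] of each concentration (1, 2.5, 5 mg/mL) in DMF; inhibition zone diameter measured.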

Bacillus subtilis [2] = assay: Antibacterial activity against Bacillus subtilis NCIB 3610 at 5 mg/ml by agar disk diffusion assay; assay type: functional
Pseudomonas aeruginosa [3] = assay: Antibacterial activity against Pseudomonas aeruginosa NCIB 9016 at 5 mg/ml by agar disk diffusion assay; assay type: functional
Bacillus subtilis [4] = assay: Antibacterial activity against Bacillus subtilis NCIB 3610 at 2.5 mg/ml by agar disk diffusion assay; assay type: functional
Candida albicans [5] = assay: Antifungal activity against Candida albicans IMRU 3669 at 5 mg/ml by agar disk diffusion assay; assay type: functional; conditions: Candida albicans, IMRU 3669; read-out: DIZ; outline: as §1
Pseudomonas aeruginosa [6] = assay: Antibacterial activity against Pseudomonas aeruginosa NCIB 9016 at 2.5 mg/ml by agar disk diffusion assay; assay type: functional
Candida albicans [7] = assay: Antifungal activity against Candida albicans IMRU 3669 by macrotube dilution assay; assay type: functional
Outline: (§2)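 Macrotube twofold dilution per NCCLS/CLSI guidelines for fungi; 2 mg compound in 2.0 mL DMF, serially diluted across 14 tubes of Czapek's Dox medium, with a control tube; inoculum added to halve the concentration; 30 °C for 72 h; MIC is the lowest concentration without visible growth.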

Candida albicans [8] = assay: Antifungal activity against Candida albicans IMRU 3669 at 2.5 mg/ml by agar disk diffusion assay; assay type: functional; conditions: read-out: DIZ; outline: as §1
Staphylococcus aureus [9] = assay: Antimicrobial activity against Staphylococcus aureus NCTC 7447 by macrotube dilution assay; assay type: functional
Pseudomonas aeruginosa [10] = assay: Antibacterial activity against Pseudomonas aeruginosa NCIB 9016 at 1 mg/ml by agar disk diffusion assay; assay type: functional
Bacillus subtilis [11] = assay: Antimicrobial activity against Bacillus subtilis NCTC 1040 by macrotube dilution assay; assay type: functional
Aspergillus niger [12] = assay: Antifungal activity against Aspergillus niger Ferm-BAM C-21 at 5 mg/ml by agar disk diffusion assay; assay type: functional; conditions: read-out: DIZ; outline: as §1
Aspergillus niger [13] = assay: Antifungal activity against Aspergillus niger Ferm-BAM C-21 by macrotube dilution assay; assay type: functional; outline: as §2
Klebsiella pneumoniae = assay: Antimicrobial activity against Klebsiella pneumoniae NCIMB 9111 by macrotube dilution assay; assay type: functional
Salmonella typhi [14] = assay: Antimicrobial activity against Salmonella typhi NCIMB 9331 by macrotube dilution assay; assay type: functional, Salmonella enterica subsp. enterica serovar Typhi; conditions: Salmonella enterica
Bacillus subtilis [15] = assay: Antibacterial activity against Bacillus subtilis NCIB 3610 at 1 mg/ml by agar disk diffusion assay; assay type: functional
Candida albicans [16] = assay: Antifungal activity against Candida albicans IMRU 3669 at 1 mg/ml by agar disk diffusion assay; assay type: functional; conditions: read-out: DIZ; outline: as §1
Aspergillus niger [17] = assay: Antifungal activity against Aspergillus niger Ferm-BAM C-21 at 2.5 mg/ml by agar disk diffusion assay; assay type: functional; conditions: read-out: DIZ; outline: as §1
Hepatovirus A [18] = assay: Antiviral activity against HAV infected african green monkey Vero cells at 10^-2 dilution of 5 mg/ml by plaque formation assay; assay type: functional
Outline: (§3)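 Compound dilutions prepared from a 5 mg/mL DMSO stock, using the maximum non-toxic dilution for Vero cells over 3 days; 0.1 mL virus (10³) mixed with 0.1 mL compound for 1 h at room temperature; mixture inoculated onto washed Vero monolayers in 12-well plates and adsorbed at 37 °C; 2× MEM/agarose overlay applied; read-out % reduction in plaque count versus untreated virus control.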

Salmonella typhi [19] = assay: Antibacterial activity against Salmonella typhi NCIMB 9331 at 5 mg/ml by agar disk diffusion assay; assay type: functional, Salmonella enterica subsp. enterica serovar Typhi; conditions: Salmonella enterica, read-out: DIZ
Bacillus subtilis [20] = assay: Antibacterial activity against Bacillus subtilis NCTC 1040 at 5 mg/ml by agar disk diffusion assay; assay type: functional; conditions: read-out: DIZ
Staphylococcus aureus [21] = assay: Antibacterial activity against Staphylococcus aureus NCTC 7447 at 5 mg/ml by agar disk diffusion assay; assay type: functional; conditions: read-out: DIZ
Human alphaherpesvirus 1 [22] = assay: Antiviral activity against HSV1 infected african green monkey Vero cells at 10^-2 dilution of 5 mg/ml by plaque formation assay; assay type: functional; outline: as §3
Coxsackievirus B4 [23] = assay: Antiviral activity against Coxsackievirus B4 infected african green monkey Vero cells at 10^-2 dilution of 5 mg/ml by plaque formation assay; assay type: functional; outline: as §3
Escherichia coli = assay: Antibacterial activity against Escherichia coli NCTC 10416 at 5 mg/ml by agar disk diffusion assay; assay type: functional; conditions: read-out: DIZ
Hepatovirus A [24] = assay: Antiviral activity against HAV infected african green monkey Vero cells at 10^-3 dilution of 5 mg/ml by plaque formation assay; assay type: functional; outline: as §3
Human alphaherpesvirus 1 [25] = assay: Antiviral activity against HSV1 infected african green monkey Vero cells at 10^-3 dilution of 5 mg/ml by plaque formation assay; assay type: functional; outline: as §3
Coxsackievirus B4 [26] = assay: Antiviral activity against Coxsackievirus B4 infected african green monkey Vero cells at 10^-3 dilution of 5 mg/ml by plaque formation assay; assay type: functional; outline: as §3
Aspergillus niger [27] = assay: Antifungal activity against Aspergillus niger IMI 31726 at 5 mg/ml by agar disk diffusion assay; assay type: functional; conditions: read-out: DIZ
[28] = Bacillus subtilis, NCIB 3610, read-out: DIZ
[29] = Pseudomonas aeruginosa, NCIB 9016, read-out: DIZ

| Structure (SMILES) | zone of inhibition at 5000 µg/mL (Candida albicans [5]) [mm] | MIC (Candida albicans [7]) [µg/mL] | MIC (Staphylococcus aureus [9]) [µg/mL] | MIC (Bacillus subtilis [11]) [µg/mL] | MIC (Aspergillus niger [13]) [µg/mL] | MIC (Klebsiella pneumoniae) [µg/mL] | MIC (Salmonella typhi [14]) [µg/mL] | zone of inhibition at 1000 µg/mL (Candida albicans [16]) [mm] | zone of inhibition at 5000 µg/mL (Salmonella typhi [19]) [mm] | zone of inhibition at 5000 µg/mL (Bacillus subtilis [20]) [mm] | zone of inhibition at 5000 µg/mL (Staphylococcus aureus [21]) [mm] | zone of inhibition at 5000 µg/mL (Escherichia coli) [mm] | Activity (Hepatovirus A [24]) | Activity (Human alphaherpesvirus 1 [25]) [%] | Activity (Coxsackievirus B4 [26]) | further results |
| --- | --- | --- | --- | --- | --- | --- | --- | --- | --- | --- | --- | --- | --- | --- | --- | --- |
| N#CC(=S)Nc1ccc(Cl)c(Cl)c1 | 44 | 0.97 (≈ 4.2 µM) | 3.9 (≈ 16.9 µM) | 0.97 (≈ 4.2 µM) | 15.6 (≈ 67.5 µM) | 1.95 (≈ 8.44 µM) | 0.24 (≈ 1.04 µM) | 37 | – | – | – | – | – | – | – | zone of inhibition at 1000 µg/mL (Aspergillus niger [1]): 29 mm; diameter of the inhibition zone (DIZ) (Bacillus subtilis [2]): 43 mm; diameter of the inhibition zone (DIZ) (Pseudomonas aeruginosa [3]): 38 mm; diameter of the inhibition zone (DIZ) (Bacillus subtilis [4]): 41 mm; diameter of the inhibition zone (DIZ) (Pseudomonas aeruginosa [6]): 37 mm; zone of inhibition at 2500 µg/mL (Candida albicans [8]): 40 mm; diameter of the inhibition zone (DIZ) (Pseudomonas aeruginosa [10]): 35 mm; zone of inhibition at 5000 µg/mL (Aspergillus niger [12]): 56 mm; diameter of the inhibition zone (DIZ) (Bacillus subtilis [15]): 40 mm; zone of inhibition at 2500 µg/mL (Aspergillus niger [17]): 45 mm |
| CCOc1ccc(N2C(=O)N(c3ccc4c(c3)Cc3ccccc3-4)C(=O)C2=S)cc1 | 14.5 | – | – | – | – | – | – | – | 17.5 | 17 | 15.5 | 19 | – | – | – | Activity (Hepatovirus A [18]): 50%; Activity (Human alphaherpesvirus 1 [22]): 50%; Activity (Coxsackievirus B4 [23]): 60% |
| O=C1N(c2ccc(Cl)cc2)CC(=S)N1c1ccc(Cl)c(Cl)c1 | 32 | 0.97 (≈ 2.61 µM) | 15.6 (≈ 42 µM) | 1.95 (≈ 5.25 µM) | 31.3 (≈ 84.2 µM) | 3.9 (≈ 10.5 µM) | 0.49 (≈ 1.32 µM) | 25 | – | – | – | – | – | – | – | zone of inhibition at 5000 µg/mL (Bacillus subtilis [2]; [28]): 20 mm; zone of inhibition at 5000 µg/mL (Pseudomonas aeruginosa [3]; [29]): 37 mm; zone of inhibition at 2500 µg/mL (Bacillus subtilis [4]; [28]): 20 mm; zone of inhibition at 2500 µg/mL (Pseudomonas aeruginosa [6]; [29]): 32 mm; zone of inhibition at 1000 µg/mL (Pseudomonas aeruginosa [10]; [29]): 29 mm; zone of inhibition at 1000 µg/mL (Bacillus subtilis [15]; [28]): 19 mm |
| N=C1C(=S)N(c2ccc(I)cc2)C(=O)N1c1ccc2c(c1)Cc1ccccc1-2 | 13 | – | – | – | – | – | – | – | 17 | 13.5 | 13.5 | 15 | 50% | 70 | 50% | – |
| CCOc1ccc(N2C(=O)N(c3ccc4c(c3)Cc3ccccc3-4)C(=N)C2=S)cc1 | 15 | – | – | – | – | – | – | – | 18 | 17 | 19 | 17 | inactive | 50 | inactive | zone of inhibition at 5000 µg/mL (Aspergillus niger [27]): 20 mm |
